# Screening data from PubChem BioAssay.
# Rows were chosen to be rich in hits. Some 2.3% of all compounds tested hit in one or more screens of this group.
# NR2E3 ag-1 – agonists of human nuclear receptor NR2E3; Q9Y5X4; GST-NR2E3/biotin-RetCOR TR-FRET, 1536-well; inhibition of corepressor binding, % at 4.78 µM; 320,000 tested, 0.12% active; AID 2300;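 active = percent inhibition above the cutoff of mean plus 3 SD of all tested compounds, set per screening campaign, cut at about 20% in these data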;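 note: 0% = DMSO wells and 100% = biotin wells as full block of FRET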
# Target sequence (Q9Y5X4 whole entry, looked up): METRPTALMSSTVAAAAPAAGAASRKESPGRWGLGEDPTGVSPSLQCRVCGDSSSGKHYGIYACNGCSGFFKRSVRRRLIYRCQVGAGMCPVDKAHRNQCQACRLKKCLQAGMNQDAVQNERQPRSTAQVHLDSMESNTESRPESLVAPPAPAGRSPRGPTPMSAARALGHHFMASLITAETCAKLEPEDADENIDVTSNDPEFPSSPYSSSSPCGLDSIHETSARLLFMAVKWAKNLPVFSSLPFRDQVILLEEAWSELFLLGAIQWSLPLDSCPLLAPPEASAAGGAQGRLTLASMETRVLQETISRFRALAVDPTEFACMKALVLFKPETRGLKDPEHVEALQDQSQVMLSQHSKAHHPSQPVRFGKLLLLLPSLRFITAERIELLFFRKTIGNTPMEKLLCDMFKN
#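 system = GST-tagged NR2E3 plus biotinylated RetCOR corepressor | input = 1.35 nM GST-NR2E3 | also added = 7 nM biotin-RetCOR | schedule = 5 h incubation at 4 °C | measured by = TR-FRET with europium anti-GST and streptavidin-D2, 340 nm excitation | read-out = percent loss of FRET ratio relative to control wells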
# COUP-TFII inh – inhibitors of human COUP-TFII (NR2F2) | HEK293T NGFI-A luciferase reporter, luminescence | P24468 | inhibition, % at 8.6 µM | 370,000 tested, 0.7% active;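 active = inhibition above a per-plate cutoff, mean inhibition of test wells between control levels plus 3 SD, cut at about 38% in these data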;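 note: cells cotransfected with COUP-TFII expression vector driving the NGFI-A reporter; 0% = median of COUP-TF2 test wells and 100% = reporter-only cells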
# CHT inh – inhibits the human high affinity choline transporter; Q9GZV3; CHT-expressing cells, membrane potential dye, choline response; stronger effect = lower value; B-score at 10 µM; 310,000 tested, 0.86% active; AID 488975;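 active = B-score over 3 SD under the library average, and starting fluorescence ratio not unusually high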;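 note: choline stimulus applied at its EC90 after an EC20 pre-addition; B-score computed on integrated fluorescence ratio after choline addition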
# GalR3 antag – blocks the human galanin receptor 3. HEK293 GalR3-CNG cAMP membrane potential fluorescence; galR3 body fused to GalR1 C-terminus. AID 651719. inhibition, % at 3 µM. 360,000 tested, 0.44% active;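 active = inhibition above the screen-wide average plus 3 SD, cut at about 13% in these data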;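 note: forskolin and galanin both at EC90 stimulate the cells; cAMP rise reported by CNG channel membrane potential dye signal; 0% = forskolin plus galanin with DMSO and 100% = forskolin alone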
# Target sequence (O60755 1-299 limits assumed): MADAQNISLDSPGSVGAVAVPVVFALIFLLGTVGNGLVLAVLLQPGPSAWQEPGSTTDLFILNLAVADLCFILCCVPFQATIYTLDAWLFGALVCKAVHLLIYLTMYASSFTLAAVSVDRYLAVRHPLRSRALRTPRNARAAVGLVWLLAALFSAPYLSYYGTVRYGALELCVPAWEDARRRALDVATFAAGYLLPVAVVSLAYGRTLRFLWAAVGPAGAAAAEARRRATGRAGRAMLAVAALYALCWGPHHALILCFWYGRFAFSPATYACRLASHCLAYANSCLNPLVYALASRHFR
# NR2E3 ag-2 – activates human NR2E3 receptor. inhibition of corepressor binding, % at 3.98 µM. Q9Y5X4. CHO-S Gal4-NCOR/VP16-NR2E3 two-hybrid, luciferase. 360,000 tested, 0.35% active;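 active = inhibition above the mean of all tested compounds plus 3 SD, cut at about 70% in these data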;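 note: 0% = DMSO with NR2E3 transfected cells and 100% = cells lacking NR2E3 construct; higher means lower luciferase signal from less NR2E3 corepressor binding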
# CHT PAM – allosterically activates the human high affinity choline transporter. Q9GZV3. CHT-expressing cells, membrane potential dye, choline EC20; stronger effect = higher value; LV-AA mutant CHT in HEK293 cells. B-score at 10 µM. 310,000 tested, 0.49% active. AID 488977;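 active = initial fluorescence not abnormally high and integrated response B-score, plate-corrected, over 3 SD above library mean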
# CHT block conf – confirmation of human choline transporter CHT inhibitors; shares compounds with CHT inh; CHT-expressing cells, choline membrane potential dye; LV-to-AA substituted CHT, HEK293 cells; CHT activity remaining % of control (stronger effect = lower value), % at 10 µM; 2,400 tested, 70% active; AID 493221;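 active = choline transporter activity left, mean of duplicates at 10 µM, below buffer-only control mean minus 3 SD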;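 note: depolarization triggered by choline at its EC90 following an EC20 pre-addition; 0% = hemicholinium-3 full block and 100% = buffer-only control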
# HEK293 CHT ctr – counter-screen for CHT inhibitors: effect in parental HEK293 cells; shares compounds with CHT inh; membrane potential dye, choline response; active = decrease or increase beyond buffer ±3SD; membrane potential ratio readout (active if shifted either direction beyond buffer ±3SD; no single direction) at 10 µM; 2,400 tested, 4% active;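 note: parental cells lack the transporter so any hit is non-specific; ratio is peak minus trough fluorescence over baseline after EC90 choline challenge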
# Starred values were filed as active, the others as inactive; i = inactive; . = no result shown.
SMILES,NR2E3 ag-1,COUP-TFII inh,CHT inh,GalR3 antag,NR2E3 ag-2,CHT PAM,CHT block conf,HEK293 CHT ctr
COc1ccc(OC)c(Cc2nnc(CCC(=O)N3CCN(C4CCCC4)CC3)o2)c1,5,1,-8*,-2,-46,i,36%*,i
O=C1C2CC=C(Cl)CC2C(=O)N1CCCCCCN1C(=O)C2CC=C(Cl)CC2C1=O (stereo not given),3,15,i,-3,-28,i,.,.
CCC1CCCCN1S(=O)(=O)c1ccc(NC(=O)c2nc(S(C)(=O)=O)ncc2Cl)cc1 (stereo not given),-1,32,-6.4*,-6,9,i,12%*,i
Cc1ccc(-c2cc(C(=O)NN=Cc3ccc(F)cc3)[nH]n2)cc1C,.,-6,.,.,.,.,.,.
C/C(=N\O)C(C)NC(=O)c1ccccc1 (stereo not given),3,0,i,0,6,i,.,.
Cc1ccc(Nc2cc(C)nc3ncnn23)c(Cl)c1,-3,4,-5.6*,-2,0,i,i,i
Cc1ccnc(NC(=O)CSc2ccc3c(c2)OCCO3)c1,1,-22,i,-7,-44,i,.,.
COc1ccc(-c2ccc(-c3noc(-c4ccccc4OC)n3)c(OC)n2)cc1,8,5,-5*,0,-22,i,i,i
Cc1ccc(C)c(NC(=O)Cn2nnc(-c3ccncc3)n2)c1,.,8,.,.,.,.,.,.
O=C(COc1ccccc1-c1ccccc1)NNC(=O)NC1CCCCC1,2,6,-6.3*,-7,-19,i,34%*,i
CC1(C)CC(=O)C=C(Nc2ccccc2NC(=O)c2cccc(F)c2F)C1,.,-12,.,.,.,.,.,.
O=C(c1ccc(CS(=O)Cc2ccc(Cl)cc2)o1)N1CCN(c2cccc(Cl)c2)CC1 (stereo not given),2,21,i,-7,29,i,.,.
Cc1noc(C)c1COC(=O)c1cnc(Cl)c(Cl)c1,-2,-19,-6.9*,-2,-7,i,47%*,i
Cc1cccc(Cc2cnc(N3C(=N)SC(c4ccccc4)C3=O)s2)c1 (stereo not given),-1,17,i,1,-14,i,.,.
Cc1[nH]n(-c2ccc([N+](=O)[O-])cc2)c(=O)c1/C=N/N1CCOCC1,1,-5,i,-5,1,i,.,.
Cc1ccc(C(=O)OC(C)C(=O)NC2CCCCC2C)cc1S(=O)(=O)N1CCCCC1 (stereo not given),3,-2,-7.9*,-6,-22,i,i,i
S=c1nc(-c2ccco2)[nH][nH]1,1,-10,-5.4*,-3,-32,i,48%*,i
COc1ccc(OC)c(Nc2ccc(C(=O)O)cc2[N+](=O)[O-])c1,-3,3,-6.7*,-3,-21,i,i,i
CC(NC(=O)CCN1C(=O)c2ccccc2C1=O)c1ccc2c(c1)CCCC2 (stereo not given),3,10,-5.4*,-4,-8,i,i,i
Cc1ccc(NC(=O)CN2C(=O)NC3(CCc4ccccc43)C2=O)cc1Cl (stereo not given),-1,10,-11*,-1,-13,i,34%*,i
O=C(Nc1ccc(S(=O)(=O)NC2=NCCCCC2)cc1)c1ccc(Cl)cc1Cl,-1,14,-12*,-2,-12,i,-7.3%*,i
COc1ccc(CN2CCC(CNC(=O)NC3CCC(C)CC3)CC2)cc1 (stereo not given),.,-8,.,.,.,.,.,.
N/C(=N\O)c1ccc(N2CCN(c3ncccc3C(F)(F)F)CC2)nc1,1,-35,-5.7*,-3,-75,i,45%*,i
CC(C)Oc1ccc(S(=O)(=O)N2CCCCCC2)c2ccccc12,.,15,.,.,.,.,.,.
Cc1ccc(C)c(Nc2c([N+](=O)[O-])cc(C(=O)N3CC(=O)Nc4ccccc43)cc2[N+](=O)[O-])c1,2,15,-5.9*,-6,-18,i,i,i
SMILES,NR2E3 ag-1,COUP-TFII inh,CHT inh,GalR3 antag,NR2E3 ag-2,CHT PAM,CHT block conf,HEK293 CHT ctr
COc1ccc(CSc2nnc(SCc3ccccc3)s2)cc1,.,-2,.,.,.,.,.,.
O=C(O)c1ccc(-c2nc(-c3ccccc3Cl)cs2)cc1,2,-22,-5.4*,-1,-117,i,40%*,i
COC(=O)[C@H](Cc1ccccc1)N(Cc1cn(Cc2ccccc2)nn1)S(=O)(=O)c1ccccc1Br,.,1,.,.,.,.,.,.
COCCCNC(=O)C1CCN(S(=O)(=O)c2ccc3[nH]c(=O)oc3c2)CC1,.,-3,.,.,.,.,.,.
CCOC(=O)c1sc(-c2ccc(C)cc2)c(C#N)c1C,3,-11,i,-6,5,i,.,.
C[C@@H]1[C@@H](c2ccccc2)c2cc3ccccc3nc2-c2nc3ccccc3cc2[C@@H]1C(=O)N1CCCC1,.,-1,.,.,.,.,.,.
Cc1cc(C(=O)N/N=C/c2ccc3c(c2)OCO3)c(C)o1,2,-52,-7.1*,-7,-10,i,i,i
CC1CCN(C(=O)c2[nH]cnc2C(=O)NCc2ccc(CNC(=O)OC(C)(C)C)cc2)CC1,-1,9,.,-6,9,.,.,.
CN(Cc1cn(Cc2ccccc2)nn1)S(=O)(=O)c1ccccc1Br,.,-3,.,.,.,.,.,.
Cc1oc2ccc(OCc3ccc(Cl)cc3)cc2c1C(=O)O,2,14,-5.1*,-6,-27,i,i,i
CC1CCCCC1NC(=O)c1c(O)nc2ccccn2c1=O (stereo not given),-3,-10,-7.1*,-3,-4,i,60%*,i
CCC1CCCCN1CCCNC(=O)c1ccc(N2CCOCC2)c(NS(=O)(=O)c2ccc(OC)cc2)c1 (stereo not given),-5,-1,-6.8*,-7,4,i,42%*,i
COc1cc(CCCN2C(=O)C(=O)NC[C@H]2Cc2cccc3ccccc23)cc(OC)c1OC,1,-4,-5.1*,-3,22,i,45%*,i
O=C(c1ccccc1)c1nn(-c2ccccc2)c(=O)cc1C(F)(F)F,7,17,i,0,47,i,.,.
O=C(NC1CCCCN(Cc2cccc(F)c2)C1=O)c1cccc(F)c1 (stereo not given),.,7,.,.,.,.,.,.
COCCNc1nc(NCc2cccc(OC)c2)c2sccc2n1,.,19,.,0,-23,.,.,.
